Experimental data published in ChEMBL document CHEMBL2034826, “Novel 1,2,4-triazole and imidazole derivatives of L-ascorbic and imino-ascorbic acid: synthesis, anti-HCV and antitumor activity evaluations” (Bioorg Med Chem, 2012).
Values after ≈ are worked out from the molar mass of the structure shown.

Tests used:
Hepatitis C virus = experiment: Antiviral activity against HCV genotype 1b infected in HuH 5.2 cells expressing 1389luc-ubi-neo/NS3-3' assessed as inhibition of viral replication after 72 hrs by luciferase reporter gene assay; type: functional, organism-based, Hepacivirus hominis; settings: Huh-5-2, 72 h
How it was run: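 Huh 5.2 cells carrying the genotype 1b I389luc-ubi-neo/NS3-3'/5.1 replicon, seeded at 6500 cells/well in medium without Geneticin and left overnight. Four-step 1-to-5 compound dilutions, 72 h at 37 °C. Cells washed and lysed, then luciferase luminescence read and expressed as percent of untreated controls. EC50 and EC90 from the dose-response curve.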

[1] = Cytotoxicity against human HuH5.2 cells after 72 hrs by MTS assay; type: cell-based, Huh-5-2
How it was run: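 Replicon-bearing Huh 5.2 cells treated in parallel with the antiviral plates using a four-step 1-to-5 dilution series for 72 h. Medium replaced with 5% MTS in phenol red-free medium for 1.5 h, absorbance read at 498 nm, and converted to percent of untreated controls. CC50 is the concentration that reduces metabolic activity by 50%, taken from the dose-response curve.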

[2] = Cytostatic activity against mouse L1210/0 after 48 hrs by cell counting; type: functional; settings: L1210/0, 48 h
How it was run: (§1)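 Suspension leukaemia cells in RPMI-1640 with 10% FBS, 2 mM L-glutamine, 0.075% NaHCO3. Seeded at 5–7.5 × 10^4 cells/well with compound and grown at 37 °C for 48 h (L1210) or 72 h (CEM). Cells counted by Coulter counter. IC50 is the concentration that reduces viable cell number by 50%.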

CCRF-CEM [3] = experiment: Cytostatic activity against human CEM/0 after 72 hrs by cell counting; type: functional; how it was run: as §1
HeLa = experiment: Antiproliferative activity against human HeLa cells after 72 hrs by MTT assay; type: functional, cell-based
How it was run: (§2)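 Monolayer lines grown in DMEM with 10% FBS, 2 mM L-glutamine, penicillin/streptomycin, 37 °C, 5% CO2. Seeded at 3000–6000 cells/well by doubling time, then compound added as five 10-fold dilutions (1 × 10^-8 to 1 × 10^-4 M), DMSO ≤0.1%, for 72 h. MTT read-out converted to percentage growth versus untreated wells. IC50 from linear regression. Quadruplicate points, three experiments.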

MCF7 = experiment: Antiproliferative activity against human MCF7 cells after 72 hrs by MTT assay; type: functional, cell-based; settings: MCF7, 72 h; how it was run: as §2
HepG2 = experiment: Antiproliferative activity against human HepG2 cells after 72 hrs by MTT assay; type: functional, cell-based; settings: HepG2, 72 h; how it was run: as §2
SW-620 = experiment: Antiproliferative activity against human SW620 cells after 72 hrs by MTT assay; type: functional, cell-based; settings: SW-620, 72 h; how it was run: as §2
MIA PaCa-2 = experiment: Antiproliferative activity against human MIAPaCa2 cells after 72 hrs by MTT assay; type: functional, cell-based; settings: MIA PaCa-2, 72 h; how it was run: as §2
WI-38 = experiment: Antiproliferative activity against human WI38 cells after 72 hrs by MTT assay; type: cell-based; settings: WI-38, 72 h; how it was run: as §2
L1210 [4] = experiment: Ratio of ribavirin IC50 to compound IC50 for IMPDH in mouse L1210 cells; type: cell-based
CCRF-CEM [5] = experiment: Ratio of ribavirin IC50 to compound IC50 for IMPDH in human CEM cells; type: cell-based
[6] = Selectivity index, ratio of CC50 for human HuH5.2 cells to EC50 for HCV genotype 1b
[7] = (§3) Inhibition of IMPDH in mouse L1210 cells assessed as […] after 20 to 60 mins; type: cell-based
How it was run: (§4)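 Intact L1210 or CEM cells given [2,8-3H]hypoxanthine, which the cells convert to labelled IMP. IMPDH activity measured as 3H release, sampled at 20, 40 and 60 min with or without compound at varying concentrations. After centrifugation at 1100×g for 10 min, supernatant radioactivity counted. Free 3H before cell incubation was below 10% of added label.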

L1210 [8] = experiment: as §3; type: cell-based; how it was run: as §4
[9] = (§5) Inhibition of IMPDH in human CEM cells assessed as […] after 20 to 60 mins; type: cell-based; settings: CCRF-CEM; how it was run: as §4
CCRF-CEM [10] = experiment: as §5; type: cell-based; how it was run: as §4

SMILES	EC50 (Hepatitis C virus) [µg/mL]	CC50 at 72 h [1] [µg/mL]	IC50 [2] [µM]	IC50 (CCRF-CEM [3]) [µM]	IC50 (HeLa) [µM]	IC50 (MCF7) [µM]	IC50 (HepG2) [µM]	IC50 (SW-620) [µM]	IC50 (MIA PaCa-2) [µM]	IC50 (WI-38) [µM]	EC90 (Hepatitis C virus) [µg/mL]	Ratio IC50 (L1210 [4])	Ratio IC50 (CCRF-CEM [5])	Ratio CC50/EC50 [6]	IC50 [7] [µM]	inhibition (L1210 [8])	IC50 [9] [µM]	inhibition (CCRF-CEM [10])
COC(=O)c1ncn(C[C@H](O)[C@H]2OC(=O)C(OCc3ccccc3)=C2OCc2ccccc2)n1	62.1 (≈ 133 µM)	> 100	> 100	> 100	> 100	> 100	> 100	> 100	> 100	> 100								
NC(=O)c1ncn(CCC2(O)NC(=O)C(OCc3ccccc3)=C2OCc2ccccc2)n1 (stereo unspecified)	> 100	> 100	≥ 500	445	> 100	61	66	> 100	> 100	> 100	> 100							
COC(=O)c1ncn(CCC2(O)NC(=O)C(OCc3ccccc3)=C2OCc2ccccc2)c1C(=O)OC (stereo unspecified)	36.6 (≈ 70.2 µM)	> 100	46	35	81	> 100	> 100	> 100	47	52	81.3 (≈ 156 µM)							
NC(=O)c1ncn(CCC2(O)NC(=O)C(OCc3ccccc3)=C2OCc2ccccc2)c1C(N)=O (stereo unspecified)	> 100	> 100	198	154	> 100	> 100	> 100	> 100	> 100	98	> 100	50	50					
COC(=O)c1ncn(CC=C2OC(=O)C(OCc3ccccc3)=C2OCc2ccccc2)n1 (mixture of isomers)	78.5	> 100	103	44	97	54	70	> 100	80	> 100	> 100	50	50					
COC(=O)c1ncn(CC=C2OC(=O)C(O)=C2O)n1 (mixture of isomers)	61.3	> 100	370	> 500	> 100	> 100	> 100	> 100	> 100	> 100								
COC(=O)c1ncn(CC=C2OC(=O)C(OCc3ccccc3)=C2OCc2ccccc2)c1C(=O)OC (mixture of isomers)	13.3	70.5	32	10	34	52	55	49	33	> 100	22.7	50	50	5.3				
N#Cc1ncn(C/C=C2\OC(=O)C(OCc3ccccc3)=C2OCc2ccccc2)c1C#N (mixture of isomers)	> 100	> 100	21	7.3	59	63	92	73	36	73	> 100							
COc1cccc2c1C(=O)c1c(O)c3c(c(O)c1C2=O)C[C@@](O)(C(=O)CO)C[C@@H]3O[C@H]1C[C@H](N)[C@H](O)[C@H](C)O1 [DOXORUBICIN]			1.3	0.39			0.05	0.04	0.03	0.04								
O=c1[nH]cc(F)c(=O)[nH]1 [FLUOROURACIL]					14.9	66.9	56.2	6.68	11.7	24.7								
NC(=O)c1ncn([C@@H]2O[C@H](CO)[C@@H](O)[C@H]2O)n1 [RIBAVIRIN]			22	63											1	Dose-dependent effect	1	Dose-dependent effect
